The results in this text go back to ChEMBL document CHEMBL4038314, “Synthetic Modification within the "RPRL" Region of Apelin Peptides: Impact on Cardiovascular Activity and Stability to Neprilysin and Plasma Degradation” (J Med Chem, 2017).

Data set [1] relates to Mus musculus. The data set can be described thus: Cardiovascular activity in anesthetized mouse assessed as decrease in blood pressure at 1.4 uM/kg, iv relative to control. In kind it is functional, organism-based. An outline of the steps: (§1)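 Mice under 1.5% isoflurane, body temperature held at 36 °C on a heating pad. Aorta cannulated via the right carotid artery with a 1.2F PV loop catheter to record arterial pressure and heart rate continuously. Peptide given systemically through the right internal jugular vein.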

For data set [2], the target named is T1, Neprilysin (Homo sapiens, UniProt P08473). Description: Drug degradation in human plasma assessed as NEP-mediated degradation by measuring amount of apelin remaining after 60 mins by RP-HPLC analysis. In kind it is ADME. Particulars: 1 h. In short, it runs like this:
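Human plasma (20 μL) prewarmed to 37 °C, then 5 μL of 400 μM peptide added and incubated for set times; done in triplicate. Quenched with 10% aqueous TFA, dansyl-YVG internal standard added, and peptides recovered on a C18 spin column with 40% acetonitrile/0.1% TFA. Analysed by C18 RP-HPLC; peptide/standard peak-area ratio compared with the 0 min ratio.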

The target of data set [3] is T1, Neprilysin. Description: Inhibition of recombinant human NEP using pyr-1-apelin-13 as substrate assessed as peptide degradation at 1 mM preincubated for 10 mins followed by substrate addition measured after 72 hrs by LC-MS analysis. Particulars: 1000 µM. In short, it runs like this: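 Recombinant human NEP, 3.1 nM in Tris/NaCl/10 μM ZnCl2 buffer, pH 7.5, preincubated 10 min at 37 °C with 5 μL of 1 mM analogue stock (equimolar to substrate) plus dansyl-YVG standard. Then 5 μL of 1 mM pyr-1-apelin-13 added. Aliquots taken at 0, 1, 4, 24 and 72 h and analysed by LC−MS; duplicate per time point.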

Data set [4] deals with T1, Neprilysin. Description: Drug metabolism assessed as recombinant human NEP-medited peptide proteolysis at 1 mM up to 72 hrs by LC-MS analysis. Type of data set: ADME. As to conditions: 1000 µM. An outline of the steps: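 Recombinant human NEP, 3.1 nM final in 100 mM Tris, 100 mM NaCl, 10 μM ZnCl2, pH 7.5, preincubated 10 min at 37 °C. Then 5 μL of 1 mM peptide stock and dansyl-YVG internal standard added; incubated at 37 °C for up to 72 h. Extracted-ion LC−MS ratio of parent to standard compared with 0 h and converted to percent cleaved.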

In data set [5] the test system is Mus musculus. The data set can be described thus: Cardiovascular activity in anesthetized mouse assessed as increase in heart rate at 1.4 uM/kg, iv relative to control. In kind it is functional, organism-based. An outline of the steps: as §1
Data set [6] concerns Mus musculus. The data set can be described thus: Cardiotoxicity in anesthetized mouse assessed as induction of tachycardia at 1.4 uM/kg, iv relative to control. Particulars: in vivo, 1.4 µmol/kg. In kind it is toxicity, organism-based. An outline of the steps: as §1
In data set [7] the test system is Heart. Description: Cardioprotective activity against Langendorff isolated mouse heart ischemia-reperfusion model assessed as maximum derivative change in systolic pressure over time at 1 uM administered for 10 mins during start of 40 mins reperfusion period post 30 mins ischemic induction. In kind it is functional, tissue-based. In short, it runs like this:
(§2)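 Mouse hearts (heparinized, isoflurane 1.5−2%) excised and Langendorff-perfused at constant 80 mmHg with modified Krebs−Henseleit buffer, 37 °C, 95% O2/5% CO2, pH 7.4. After 10 min baseline, 30 min global ischemia, then 40 min reperfusion. Peptide at 1 μM given for the first 10 min of reperfusion, with saline sham and native apelin-17 as controls. Left ventricular function recorded continuously.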

Data set [8] concerns Heart. Description: Cardioprotective activity against Langendorff isolated mouse heart ischemia-reperfusion model assessed as improvement in LVDP at 1 uM administered for 10 mins during start of 40 mins reperfusion period post 30 mins ischemic induction. Type of data set: functional, tissue-based. In short, it runs like this: as §2
Data set [9] relates to Heart. The data set can be described thus: Cardioprotective activity against Langendorff isolated mouse heart ischemia-reperfusion model assessed as improvement in RPP at 1 uM administered for 10 mins during start of 40 mins reperfusion period post 30 mins ischemic induction. Type of data set: functional, tissue-based. An outline of the steps: as §2
Data set [10] relates to Heart. The data set can be described thus: Cardioprotective activity against Langendorff isolated mouse heart ischemia-reperfusion model assessed as minimum derivative change in diastolic pressure over time at 1 uM administered for 10 mins during start of 40 mins reperfusion period post 30 mins ischemic induction. In kind it is functional, tissue-based. In short, it runs like this:
as §2

The source made the active and inactive calls. The calls are words filed in the database; no cut-off is given here. Starred links: 1 amine or outer side, 2 acyl side, 3 side chain; linkers in the order of their positions; H or OH if unused. Non-standard residues stand in square brackets, D forms with d. Residues, ends and D or L forms follow the SMILES beside them. Phe(4-Br) = N[C@@H](Cc1ccc(Br)cc1)C(=O)O; X1 = N=C(N)NCCCN(N[*:1])C(=O)[*:2]; NMeL = CN[C@@H](CC(C)C)C(=O)O; pGlu = O=C1CC[C@@H](C(=O)O)N1; Nle = CCCC[C@H](N)C(=O)O; Aib = CC(C)(N)C(=O)O

T1 sequence (P08473 whole entry): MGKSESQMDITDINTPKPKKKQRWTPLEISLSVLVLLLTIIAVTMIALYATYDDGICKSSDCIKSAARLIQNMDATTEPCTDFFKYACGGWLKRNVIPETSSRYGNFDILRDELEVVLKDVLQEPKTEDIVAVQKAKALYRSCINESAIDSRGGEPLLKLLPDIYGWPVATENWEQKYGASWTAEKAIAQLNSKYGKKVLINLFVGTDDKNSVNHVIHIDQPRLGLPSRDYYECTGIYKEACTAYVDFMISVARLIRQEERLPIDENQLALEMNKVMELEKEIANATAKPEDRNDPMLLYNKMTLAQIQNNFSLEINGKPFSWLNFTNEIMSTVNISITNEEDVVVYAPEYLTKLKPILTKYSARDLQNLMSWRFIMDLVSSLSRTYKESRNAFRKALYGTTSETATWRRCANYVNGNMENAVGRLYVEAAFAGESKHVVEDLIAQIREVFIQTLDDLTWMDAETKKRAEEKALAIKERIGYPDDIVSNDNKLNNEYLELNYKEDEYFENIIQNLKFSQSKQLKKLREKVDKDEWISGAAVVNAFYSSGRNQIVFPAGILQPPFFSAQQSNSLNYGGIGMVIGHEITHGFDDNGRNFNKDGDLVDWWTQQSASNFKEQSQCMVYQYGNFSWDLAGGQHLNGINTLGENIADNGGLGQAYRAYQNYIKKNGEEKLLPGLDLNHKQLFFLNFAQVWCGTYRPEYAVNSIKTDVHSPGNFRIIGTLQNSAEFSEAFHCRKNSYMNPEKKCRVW

In the case of `CCCC[C@H](NC(=O)[C@@H]1CCCN1C(=O)CNC(=O)[C@H](CCCCN)NC(=O)[C@H](Cc1c[nH]cn1)NC(=O)[C@H](CO)NC(=O)[C@H](CC(C)C)N(C)C(=O)[C@H](CCCNC(=N)N)NC(=O)[C@@H]1CCCN1C(=O)[C@H](CCCNC(=N)N)NC(=O)[C@@H]1CCC(=O)N1)C(=O)NC(C)(C)C(=O)N[C@@H](Cc1ccc(Br)cc1)C(=O)O`, the outcome in the data set on Mus musculus [1] was inactive. In addition, the Drug degradation at Neprilysin [2] amounted to 59%. On Neprilysin [3], the “inhibition (INH)” value was “Not Active”. Further, the Drug metabolism entry on Neprilysin [4] is reported as “Metabolite_Notdetected”. In addition, the result in the data set on Mus musculus [5] was Active.

For the compound `CCCC[C@H](NC(=O)[C@@H]1CCCN1C(=O)CNC(=O)[C@H](CCCCN)NC(=O)[C@H](Cc1c[nH]cn1)NC(=O)[C@H](CO)NC(=O)[C@H](CC(C)C)NC(=O)[C@H](CCCNC(=N)N)NC(=O)[C@@H]1CCCN1C(=O)[C@H](CCCNC(=N)N)NC(=O)[C@@H]1CCC(=O)N1)C(=O)NC(C)(C)C(=O)N[C@@H](Cc1ccc(Br)cc1)C(=O)O`, the outcome with Mus musculus [1] and in the data set with Mus musculus [5] was inactive. At Neprilysin [2], the Drug degradation turned out to be 65%. For the same compound, at Neprilysin [4], the Drug metabolism result is reported as “Metabolite_Detected”.

In the case of `CCCC[C@H](NC(=O)[C@@H]1CCCN1C(=O)CNC(=O)[C@H](CCCCN)NC(=O)[C@H](Cc1c[nH]cn1)NC(=O)[C@H](CO)NC(=O)[C@H](CC(C)C)NC(=O)N(CCCNC(=N)N)NC(=O)[C@@H]1CCCN1C(=O)[C@H](CCCNC(=N)N)NC(=O)[C@@H]1CCC(=O)N1)C(=O)NC(C)(C)C(=O)N[C@@H](Cc1ccc(Br)cc1)C(=O)O` ([pGlu]RP[X1]LSHKGP[Nle][Aib][Phe(4-Br)]-OH), at Neprilysin [2], the Drug degradation is 57%. Further, the “inhibition (INH)” value on Neprilysin [3] is “Not Active”. On Neprilysin [4], the Drug metabolism entry is “Metabolite_Notdetected”. Further, in the data set with Mus musculus [5], the result was Active.

`CCCC[C@H](NC(=O)[C@@H]1CCCN1C(=O)CNC(=O)[C@H](CCCCN)NC(=O)[C@H](Cc1c[nH]cn1)NC(=O)[C@H](CO)NC(=O)[C@](C)(CC(C)C)NC(=O)[C@H](CCCNC(=N)N)NC(=O)[C@@H]1CCCN1C(=O)[C@H](CCCNC(=N)N)NC(=O)[C@@H]1CCC(=O)N1)C(=O)NC(C)(C)C(=O)N[C@@H](Cc1ccc(Br)cc1)C(=O)O`: the Drug degradation at Neprilysin [2] turned out to be 38%. The “inhibition (INH)” value on Neprilysin [3] was “Not Active”. For the same compound, on Neprilysin [4], the Drug metabolism entry is listed as “Metabolite_Notdetected”. In the data set with Mus musculus [5], the result was Active.

On to `CCCC[C@H](NC(=O)[C@@H]1CCCN1C(=O)CNC(=O)[C@H](CCCCN)NC(=O)[C@H](Cc1c[nH]cn1)NC(=O)[C@H](CO)NC(=O)[C@H](CC(C)C)N(C)C(=O)[C@H](CCCNC(=N)N)NC(=O)[C@@H]1CCCN1C(=O)[C@H](CCCNC(=N)N)NC(=O)[C@H](CCC(N)=O)NC(=O)[C@H](CCCNC(=N)N)NC(=O)[C@H](CCCNC(=N)N)NC(=O)[C@H](Cc1ccccc1)NC(=O)[C@@H](N)CCCCN)C(=O)NC(C)(C)C(=O)N[C@@H](Cc1ccc(Br)cc1)C(=O)O` (H-KFRRQRPR[NMeL]SHKGP[Nle][Aib][Phe(4-Br)]-OH), for which the outcome with Mus musculus [1], in the data set with Heart [7], with Heart [8], in the data set on Heart [9] and with Heart [10] was Active. Also, the Activity result with Mus musculus [6] is reported as “Toxic”. Also, the Drug degradation at Neprilysin [2] amounted to 47%. The “inhibition (INH)” value on Neprilysin [3] is listed as “Not Active”. Further, the Drug metabolism result at Neprilysin [4] is “Metabolite_Notdetected”.
